Test results: ChEMBL document CHEMBL1144710, “epigenetic multiple ligands: mixed histone/protein methyltransferase, acetyltransferase, and class III deacetylase (sirtuin) inhibitors” (J Med Chem, 2008)
Calls of active or inactive are those of the source. Unless noted, no cut-off for these calls is given here.

Legend:
U-937 [1] = assay: Inhibition of histone H3R17 methylation in human U937 cells at 50 uM after 24 hrs; type: functional, cell-based
How it was run: (§1)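 U937 cells treated at 50 µM for 24 h. Histones extracted with Triton buffer, then 0.2 M HCl overnight at 4 °C. 3–10 µg run on 15% SDS-PAGE and immunoblotted with anti-monomethyl-H3K4, monomethyl-H4R3 or dimethyl-H3R17 (1:500, overnight 4 °C), ECL detection. Loading controls: total H4 (H3K4), Ponceau Red (Arg marks).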

[2] = target: Protein arginine N-methyltransferase 1 (Homo sapiens) (UniProt Q99873); assay: Inhibition of human recombinant PRMT1 assessed as histone H4 methylation at 50 uM
Protein arginine N-methyltransferase 1 (Homo sapiens), sequence (Q99873 whole entry, looked up): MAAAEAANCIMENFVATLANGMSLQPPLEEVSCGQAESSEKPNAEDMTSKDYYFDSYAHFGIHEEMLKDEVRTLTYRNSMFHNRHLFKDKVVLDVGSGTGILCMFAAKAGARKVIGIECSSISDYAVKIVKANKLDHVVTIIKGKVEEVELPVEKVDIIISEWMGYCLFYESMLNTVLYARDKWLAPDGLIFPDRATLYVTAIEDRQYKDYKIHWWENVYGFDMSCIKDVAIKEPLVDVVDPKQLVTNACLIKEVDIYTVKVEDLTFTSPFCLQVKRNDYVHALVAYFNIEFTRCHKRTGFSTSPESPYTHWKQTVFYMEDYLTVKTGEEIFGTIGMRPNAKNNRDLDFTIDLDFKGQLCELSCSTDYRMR

U-937 [3] = assay: Cell cycle arrest in human U937 cells assessed as accumulation at S phase at 25 uM after 30 hrs; type: functional, cell-based
How it was run: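 U937 cells in RPMI with 10% fetal calf serum, HEPES and glutamine, kept at 200000 cells/mL; treated at 25 µM for 30 h, then the distribution across cell cycle phases was analysed.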

[4] = target: T1, Histone-lysine N-methyltransferase SETD7 (Homo sapiens) (UniProt Q8WTS6); assay: Inhibition of human recombinant SET7 assessed as histone H3 protein methylation at 100 uM
T1 sequence (whole entry): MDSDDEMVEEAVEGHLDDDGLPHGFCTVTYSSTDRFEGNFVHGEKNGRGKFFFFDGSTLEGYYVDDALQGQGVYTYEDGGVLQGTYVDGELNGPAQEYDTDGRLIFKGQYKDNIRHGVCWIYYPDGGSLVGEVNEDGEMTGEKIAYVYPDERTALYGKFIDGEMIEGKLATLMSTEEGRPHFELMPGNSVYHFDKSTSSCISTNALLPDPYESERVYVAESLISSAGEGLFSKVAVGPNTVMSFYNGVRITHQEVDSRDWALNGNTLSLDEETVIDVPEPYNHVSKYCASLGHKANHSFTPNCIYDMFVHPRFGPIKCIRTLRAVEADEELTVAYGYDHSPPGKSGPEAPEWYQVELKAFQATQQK
How it was run: (§2)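 Recombinant enzymes (0.2 µg) with substrate (0.5 µg: Npl3p for PRMT1, PABP1 for CARM1, histone H3 for SET7), 0.5 µM [3H]AdoMet and 100 µM compound in PBS pH 7.4 with 3.3% v/v DMSO, 90 min at 30 °C. Products separated by 10% SDS-PAGE, transferred to PVDF, detected by fluorography on film overnight.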

U-937 [5] = assay: Inhibition of histone H4R3 methylation in human U937 cells at 50 uM after 24 hrs; type: functional, cell-based; how it was run: as §1
U-937 [6] = assay: Induction of granulocytic differentiation in human U937 cells assessed as CD11c expression at 5 uM after 30 hrs; type: functional
How it was run: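 U937 cells treated for 30 h, then stained with PE-conjugated CD11c (PE mouse IgG1 as control) for 30 min at 4 °C in the dark and resuspended in PBS with PI (0.25 µg/mL). Read-out is percent CD11c-positive/PI-negative cells, with dead PI-positive cells excluded. Coloured compounds limited the top dose to 5 µM or lower.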

[7] = target: Protein arginine N-methyltransferase 1 (Homo sapiens) (UniProt Q99873); assay: Inhibition of human recombinant PRMT1 assessed as nuclear ribonucleoprotein Npl3p methylation at 100 uM; how it was run: as §2

- inhibition [2]: 91%
- Activity [4]: Active
- Activity [7]: Active
Structure (SMILES): O=C1/C(=C/c2cc(Br)c(O)c(Br)c2)COC/C1=C\c1cc(Br)c(O)c(Br)c1
- Activity (U-937 [1]): Active
- Activity (U-937 [3]): Active
- Activity (U-937 [5]): Active
- Activity (U-937 [6]): 96.1%
